Results as given in ChEMBL document CHEMBL4033640, “Design, synthesis and biological evaluation of 3-substituted-2-oxindole hybrid derivatives as novel anticancer agents” (Eur J Med Chem, 2017).
Activity calls are given as the source filed them. No cut-off for these calls is given here.

What was measured:
[1] = biological target: T1, Serine/threonine-protein kinase Nek2 (Homo sapiens) (UniProt P51955); experiment: Inhibition of recombinant human full-length N-terminal GST-tagged NEK2 expressed in baculovirus infected Sf9 insect cells at 1 uM using MBP as substrate after 30 mins by ADP-Glo reagent based luminescence assay
T1 sequence (whole entry): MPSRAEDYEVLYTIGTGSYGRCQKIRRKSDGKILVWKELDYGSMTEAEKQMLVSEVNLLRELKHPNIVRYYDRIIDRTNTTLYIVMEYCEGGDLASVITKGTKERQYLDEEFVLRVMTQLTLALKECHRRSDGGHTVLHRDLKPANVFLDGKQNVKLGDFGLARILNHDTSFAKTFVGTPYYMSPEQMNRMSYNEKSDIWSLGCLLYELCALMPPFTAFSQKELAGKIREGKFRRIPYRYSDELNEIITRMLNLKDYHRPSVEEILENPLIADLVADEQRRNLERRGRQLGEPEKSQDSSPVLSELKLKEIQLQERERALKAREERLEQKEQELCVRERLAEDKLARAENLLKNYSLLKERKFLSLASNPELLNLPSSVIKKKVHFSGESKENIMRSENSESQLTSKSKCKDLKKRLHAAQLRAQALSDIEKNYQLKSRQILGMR
Procedure, shortened: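 Nek2 activity measured with the bioluminescent ADP-Glo kinase assay, compounds at 1 µM final concentration. Percentage inhibition given as means ± SEM of two independent experiments performed in duplicate.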

Jurkat [2] = experiment: Antiproliferative activity against human Jurkat cells after 72 hrs by MTT assay; type: functional, cell-based
Procedure, shortened: (§1)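 Cells exposed to graded compound concentrations (from 10 mM DMSO stocks) in triplicate for 72 h at 37 °C. Viability measured by MTT. IC50 taken from dose-response curves, given as mean ± SE of at least three independent experiments run in triplicate.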

RS4-11 = experiment: Antiproliferative activity against human RS4:11 cells after 72 hrs by MTT assay; type: functional, cell-based; conditions: RS4-11, 72 h
HL-60 = experiment: Antiproliferative activity against human HL60 cells after 72 hrs by MTT assay; type: functional, cell-based; conditions: HL-60, 72 h
MCF7 = experiment: Antiproliferative activity against human MCF7 cells after 72 hrs by MTT assay; type: functional, cell-based; conditions: MCF7, 72 h
Procedure, shortened: as §1, with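 “Cells grown in DMEM with 10% FBS, penicillin G and streptomycin. 8 × 10³ cells per well, incubated overnight at 37 °C in 5% CO₂, then” for “Cells”, “h.” for “h at 37 °C.”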

HT-29 = experiment: Antiproliferative activity against human HT-29 cells after 72 hrs by MTT assay; type: functional, cell-based; conditions: HT-29, 72 h
Procedure, shortened: as §1, with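 “Cells grown in DMEM with 10% FBS, penicillin G and streptomycin. 8 × 10³ cells per well, incubated overnight at 37 °C in 5% CO₂, then” for “Cells”, “h.” for “h at 37 °C.”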

CCRF-CEM = experiment: Antiproliferative activity against human CCRF-CEM cells after 72 hrs by MTT assay; type: functional, cell-based
HeLa [3] = experiment: Antiproliferative activity against human HeLa cells after 72 hrs by MTT assay; type: functional, cell-based
Procedure, shortened: as §1, with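 “Cells grown in DMEM with 10% FBS, penicillin G and streptomycin. 8 × 10³ cells per well, incubated overnight at 37 °C in 5% CO₂, then” for “Cells”, “h.” for “h at 37 °C.”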

Jurkat [4] = experiment: Induction of GSH depletion in human Jurkat cells at 0.5 to 10 uM after 30 mins by CMFDA-probe based flow cytometry; type: functional, cell-based; conditions: in the assay text read “after 12 to 24 hrs” for “after 30 mins”
Procedure, shortened: (§2)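 Cells treated with compound for 12–24 h, harvested, then loaded with 5 µM CMFDA at 37 °C for 30 min. GSH-dependent fluorescence measured by flow cytometry. Means ± S.E.M. of three independent experiments.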

HeLa [5] = experiment: Antiproliferative activity against human HeLa cells at 1 uM after 48 hrs in presence of 100 uM TOC by annexin-V staining based assay; type: functional, cell-based
Procedure, shortened: (§3)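 HeLa cells treated with compound at 1.0 µM for 48 h together with 100 µM N-acetyl-L-cysteine or DL-α-tocopherol acetate. Cell death measured by annexin-V assay with flow cytometry. Means ± S.E.M. of three independent experiments.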

HeLa [6] = experiment: Induction of apoptosis in human HeLa cells assessed as cleaved caspase-9 expression at 0.5 to 1 uM after 24 hrs by Western blot analysis; type: functional, cell-based
Procedure, shortened: (§4)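 HeLa cells treated for 24 h and washed in ice-cold PBS. Cells lysed on ice for 30 min and lysate cleared at 15000 x g. 10 μg protein resolved by SDS-PAGE (7.5–15%) and blotted. Membranes blocked with 3% BSA, probed with antibodies to caspase-9 or γH2AX, detected by ECL. Bands quantified and normalized to β-actin, mean±SD of two gels.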

HeLa [7] = experiment: Induction of DNA damage in human HeLa cells assessed as increase in gamma-H2AX level at 0.5 to 1 uM after 24 hrs by Western blot analysis; type: functional, cell-based; procedure, shortened: as §4
Jurkat [8] = experiment: Induction of mitochondrial membrane depolarization in human Jurkat cells at 10 to 100 nM after 12 to 24 hrs JC-1 staining based flow cytometry; type: functional, cell-based
Procedure, shortened: (§5)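 Cells treated at the indicated concentrations for the indicated times (12 and 24 h). Stained with JC-1 and analyzed by flow cytometry for dissipation of mitochondrial membrane potential.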

HeLa [9] = experiment: Induction of GSH depletion in human HeLa cells at 0.5 to 10 uM after 30 mins by CMFDA-probe based flow cytometry; type: functional, cell-based; conditions: in the assay text read “after 12 to 24 hrs” for “after 30 mins”; procedure, shortened: as §2
PBL [10] = experiment: Cytotoxicity against resting human PBL assessed as reduction in cell viability after 72 hrs by MTT assay; type: cell-based
Procedure, shortened: (§6)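 PBL isolated from healthy donors' buffy coats by density-gradient centrifugation and held overnight in RPMI-1640 with 10% FBS. Non-adherent cells without PHA resuspended at 5 × 10⁵ cells/mL and treated for 72 h. Viability read by MTT. IC50 reported as mean ± SEM of two separate experiments.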

HeLa [11] = experiment: Induction of mitochondrial membrane depolarization in human HeLa cells at 0.5 to 1 uM after 12 to 24 hrs JC-1 staining based flow cytometry; type: functional, cell-based; procedure, shortened: as §5
HeLa [12] = experiment: Cell cycle arrest in human HeLa cells assessed as decrease in G1 phase at 1 uM after 24 hrs by propidium iodide staining based flow cytometry; type: functional; parameters: scale not given: the % may be the effect or the level left
Procedure, shortened: (§7)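 5 × 10⁵ HeLa cells treated for 24 h at the indicated concentrations, then fixed in ice-cold 70% ethanol. Lysis buffer with RNase A and 0.1% Triton X-100 applied, cells stained with PI, and DNA content read by flow cytometry to give percentage of cells in each phase.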

HeLa [13] = experiment: Antiproliferative activity against human HeLa cells at 1 uM after 48 hrs in presence of 100 uM NAC by annexin-V staining based assay; type: functional, cell-based; procedure, shortened: as §3
PBL [14] = experiment: Cytotoxicity against PHA-stimulated human PBL assessed as reduction in cell viability after 72 hrs by MTT assay; type: cell-based
Procedure, shortened: as §6, with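 “cells” for “cells without PHA”, “cells/mL with 2.5 μg/mL PHA” for “cells/mL”, “given graded compound concentrations.” for “treated for 72 h.”, “MTT after 72 h.” for “MTT.”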

Jurkat [15] = experiment: Induction of apoptosis in human Jurkat cells at 100 nM after 24 to 48 hrs by annexin-V/FITC propidium iodide staining based flow cytometry; type: functional, cell-based
Procedure, shortened: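 Cells treated with compound at the indicated concentrations for 24 or 48 h, then double-stained with annexin V-FITC and PI. Phosphatidylserine exposure measured by flow cytometry. Means ± SEM of three independent experiments.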

HeLa [16] = experiment: Cell cycle arrest in human HeLa cells assessed as decrease in G1 phase at 0.5 to 1 uM after 24 hrs by propidium iodide staining based flow cytometry; type: functional; procedure, shortened: as §7

Structure (SMILES)	inhibition [1] [%]	IC50 (Jurkat [2]) [µM]	IC50 (RS4-11) [µM]	IC50 (HL-60) [µM]	IC50 (MCF7) [µM]	IC50 (HT-29) [µM]	IC50 (CCRF-CEM) [µM]	IC50 (HeLa [3]) [µM]	also measured
C=C(Br)C(=O)Nc1ccc2c(c1)/C(=C\c1cccs1)C(=O)N2	5 to 20	0.016	0.03	0.015	2.3	5.5	0.01	1.8	–
C=C(Br)C(=O)Nc1ccc2c(c1)/C(=C\c1sccc1C)C(=O)N2	5 to 20	0.04	0.004	0.039	2.3	0.33	0.0009	0.45	Activity (Jurkat [4]): Active; Activity (HeLa [5]): inactive; Activity (HeLa [6]): Active; Activity (HeLa [7]): Active; Activity (Jurkat [8]): Active; Activity (HeLa [9]): Active; IC50 (PBL [10]): 0.45 µM; Activity (HeLa [11]): Active; Activity (HeLa [12]): 20%; Activity (HeLa [13]): Active; IC50 (PBL [14]): 1.22 µM; Activity (Jurkat [15]): Active
C=C(Br)C(=O)Nc1ccc2c(c1)/C(=C/c1sccc1C)C(=O)N2	5 to 20	0.03	0.0004	0.013	2.6	1.2	0.0005	0.42	–
Nc1ccc2c(c1)C(=Cc1ccsc1)C(=O)N2	–	–	> 10	–	–	–	> 10	–	–
C=C(Br)C(=O)Nc1ccc2c(c1)/C(=C/c1cccs1)C(=O)N2	5 to 20	0.21	0.002	0.23	1.7	0.24	0.035	1.7	–
C=C(Br)C(=O)Nc1ccc2c(c1)CC(=O)N2	5 to 20	1.1	0.22	0.35	3.3	4.4	0.22	4.5	–
C#CC(=O)Nc1ccc2c(c1)/C(=C/c1ccc[nH]1)C(=O)N2	5 to 20	0.34	0.07	5.8	3.7	2.3	0.05	4.4	Activity (HeLa [16]): inactive

Now from value to compound, other results behind:

inhibition [1] [%]	IC50 (Jurkat [2]) [µM]	IC50 (RS4-11) [µM]	IC50 (HL-60) [µM]	IC50 (MCF7) [µM]	IC50 (HT-29) [µM]	IC50 (CCRF-CEM) [µM]	IC50 (HeLa [3]) [µM]	Structure (SMILES)	also measured
5 to 20	0.056	0.19	0.77	2.1	0.31	0.006	2.6	C=C(Br)C(=O)Nc1ccc2c(c1)/C(=C\c1ccsc1)C(=O)N2	–
50	0.11	0.001	0.14	0.7	0.8	0.003	0.5	C=C(Br)C(=O)Nc1ccc2c(c1)/C(=C/c1ccc[nH]1)C(=O)N2	Activity (Jurkat [4]): Active; Activity (HeLa [5]): inactive; Activity (HeLa [6]): Active; Activity (HeLa [7]): Active; Activity (Jurkat [8]): Active; Activity (HeLa [9]): Active; IC50 (PBL [10]): 1.5 µM; Activity (HeLa [11]): Active; Activity (HeLa [12]): 20%; Activity (HeLa [13]): Active; IC50 (PBL [14]): 0.83 to 0.85 µM; Activity (Jurkat [15]): Active
5 to 20	0.15	0.02	0.012	4.4	0.3	0.001	2	C=C(Br)C(=O)Nc1ccc2c(c1)/C(=C\c1ccc(C)s1)C(=O)N2	–
5 to 20	0.19	0.19	0.35	2.8	0.6	0.004	3.5	C=C(Br)C(=O)Nc1ccc2c(c1)/C(=C/c1ccsc1)C(=O)N2	–
5 to 20	0.36	0.05	0.024	3	0.56	0.009	1.6	C=C(Br)C(=O)Nc1ccc2c(c1)/C(=C/c1ccc(C)s1)C(=O)N2	–
